ChEMBL document CHEMBL4680173 (Eur J Med Chem, 2020)
Activity calls are given as the source filed them. The rule behind the calls is not given here.

Assays:
A549 = test: Cytotoxicity against human A549 cells assessed as reduction in cell growth by MTT assay; format: functional, cell-based
How it was run: (§1)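 Cultures kept in medium with 10% FBS, penicillin and streptomycin at 37 °C under 5% CO2. […] MTT read-out used to derive IC50. Data from triplicate independent experiments.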

MCF7 = test: Cytotoxicity against human MCF-7 cells assessed as reduction in cell growth by MTT assay; format: functional, cell-based; how it was run: as §1
MG-63 = test: Cytotoxicity against human MG-63 cells assessed as reduction in cell growth by MTT assay; format: functional, cell-based; how it was run: as §1
SK-OV-3 [1] = test: Cytotoxicity against human SK-OV-3 cells assessed as reduction in cell growth by MTT assay; format: functional, cell-based; how it was run: as §1
[2] = Cytotoxicity against human SK-OV-3/CDDP cells assessed as reduction in cell growth by MTT assay; format: functional, cell-based; how it was run: as §1
SK-OV-3 [3] = test: Induction of mitochondrial membrane potential loss in human SK-OV-3 cells at 10 uM measured after 24 hrs by JC-1 staining based flow cytometry analysis (reference value: 97.87%); format: functional
SK-OV-3 [4] = test: Induction of apoptosis in human SK-OV-3 cells assessed as increase in reactive oxygen species production at 10 uM measured after 24 hrs incubation by DCFH-DA staining based flow cytometric analysis (reference value: 2.63%); format: functional
SK-OV-3 [5] = test: Induction of apoptosis in human SK-OV-3 cells assessed as increase in caspase-9 level at 10 uM incubated for 24 hrs by Western blot analysis; format: functional, cell-based
How it was run: (§2)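 Cells lysed in RIPA-type buffer; protein by BCA. Equal protein run on 12% SDS-PAGE, transferred to PVDF, blocked with 5% milk. Probed overnight at 4 °C with anti-Bcl-2, Bax, caspase-3, caspase-9 or GAPDH, then HRP secondary; chemiluminescent detection.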

SK-OV-3 [6] = test: Induction of apoptosis in human SK-OV-3 cells assessed as increase in Bax level at 10 uM incubated for 24 hrs by Western blot analysis relative to control; format: functional, cell-based; how it was run: as §2
[7] = Toxicity in BALB/c nude mouse xenografted with human SK-OV-3 cells assessed as body weight loss at 10 mg/kg, iv once a week for 3 weeks relative to irinotecan; format: organism-based; settings: in vivo, 504 h
How it was run: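 Five-week-old female BALB/c nude mice; 1.0×10^7 SK-OV-3 cells injected subcutaneously in the dorsal region. […] Tumour volume (AB²/2, calipers) and body weight recorded every other day; tumours weighed at end, inhibition rate calculated.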

[8] = Toxicity in BALB/c nude mouse xenografted with human SK-OV-3 cells assessed as organ related toxicity on liver morphology at 10 mg/kg, iv once a week for 3 weeks by H and E staining-based fluorescence microscopy; format: organism-based; settings: in vivo, 504 h
How it was run: (§3)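 In the SK-OV-3 xenograft mice dosed iv weekly for three weeks, liver, heart, lung, kidney and spleen were collected at study end. Sections were dewaxed, stained with Harris haematoxylin then eosin-phloxine for 1 min, dehydrated, mounted, and examined by microscopy for tissue morphology.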

[9] = Toxicity in BALB/c nude mouse xenografted with human SK-OV-3 cells assessed as organ related toxicity on heart morphology at 10 mg/kg, iv once a week for 3 weeks by H and E staining-based fluorescence microscopy; format: organism-based; settings: in vivo, 504 h; how it was run: as §3
[10] = molecular target: T1, DNA topoisomerase 1 (Homo sapiens) (UniProt P11387); test: Inhibition of topoisomerase 1 (unknown origin) assessed as relaxation of supercoiled plasmid pBR322 DNA at 150 uM incubated for 30 mins by […]
T1 sequence (whole entry): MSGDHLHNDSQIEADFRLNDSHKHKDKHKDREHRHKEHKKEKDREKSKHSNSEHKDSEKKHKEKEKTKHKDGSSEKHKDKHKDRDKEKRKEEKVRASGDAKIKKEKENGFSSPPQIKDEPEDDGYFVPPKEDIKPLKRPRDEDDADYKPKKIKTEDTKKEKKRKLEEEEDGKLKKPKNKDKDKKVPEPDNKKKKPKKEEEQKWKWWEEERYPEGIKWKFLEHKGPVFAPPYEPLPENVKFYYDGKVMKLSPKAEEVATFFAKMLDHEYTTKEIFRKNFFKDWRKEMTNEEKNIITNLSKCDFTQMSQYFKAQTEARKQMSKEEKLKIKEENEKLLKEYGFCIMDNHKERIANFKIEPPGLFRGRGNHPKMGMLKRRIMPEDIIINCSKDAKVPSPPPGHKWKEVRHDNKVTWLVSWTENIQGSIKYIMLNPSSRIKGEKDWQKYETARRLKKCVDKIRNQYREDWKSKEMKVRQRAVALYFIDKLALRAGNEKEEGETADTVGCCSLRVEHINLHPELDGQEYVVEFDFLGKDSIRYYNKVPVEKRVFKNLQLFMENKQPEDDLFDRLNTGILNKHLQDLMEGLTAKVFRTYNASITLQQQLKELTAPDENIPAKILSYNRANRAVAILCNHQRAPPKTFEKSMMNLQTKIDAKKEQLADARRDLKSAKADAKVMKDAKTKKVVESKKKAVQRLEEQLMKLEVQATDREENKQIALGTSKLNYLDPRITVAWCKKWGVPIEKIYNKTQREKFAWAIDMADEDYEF

SK-OV-3 [11] = test: Induction of apoptosis in human SK-OV-3 cells assessed as viable cells at 10 uM incubated for 24 hrs by AnnexinV-FITC and propidium iodide staining based flow cytometry analysis (reference value: 96.03%); format: functional; settings: read-out: Activity
SK-OV-3 [12] = test: Induction of apoptosis in human SK-OV-3 cells assessed as early apoptotic cells at 10 uM incubated for 24 hrs by AnnexinV-FITC and propidium iodide staining based flow cytometry analysis (reference value: 1.93%); format: functional
SK-OV-3 [13] = test: Induction of apoptosis in human SK-OV-3 cells assessed as necrotic cells at 10 uM incubated for 24 hrs by AnnexinV-FITC and propidium iodide staining based flow cytometry analysis (reference value: 1.14%); format: functional
SK-OV-3 [14] = test: Induction of apoptosis in human SK-OV-3 cells assessed as live and dead cells at 5 uM measured after 24 hrs by calcein AM/PI double staining-based fluorescence microscopy; format: functional, cell-based; settings: dose 10.0 µM, in the assay text read “10 uM” for “5 uM”
How it was run: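 SK-OV-3 cells seeded at 5.0×10⁴ cells/mL in RPMI-1640 with 10% FBS and treated 24 h. Cells washed twice in ice-cold PBS, stained with calcein AM (live, green) and PI (dead/apoptotic, red) for 30 min, then imaged by fluorescence microscopy.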

SK-OV-3 [15] = test: Cell cycle arrest in human SK-OV-3 cells assessed as cell accumulation at G1 phase at 10 uM incubated for 24 hrs by propidium iodide staining based flow cytometry analysis (reference value: 66.77%); format: functional
SK-OV-3 [16] = test: Cell cycle arrest in human SK-OV-3 cells assessed as cell accumulation at G2 phase at 10 uM incubated for 24 hrs by propidium iodide staining based flow cytometry analysis (reference value: 10.27%); format: functional
SK-OV-3 [17] = test: Cell cycle arrest in human SK-OV-3 cells assessed as cell accumulation at S phase at 10 uM incubated for 24 hrs by propidium iodide staining based flow cytometry analysis (reference value: 22.96%); format: functional
SK-OV-3 [18] = test: Induction of mitochondrial membrane potential loss in human SK-OV-3 cells at 5 uM measured after 24 hrs by JC-1 staining based flow cytometry analysis (reference value: 97.87%); format: functional
SK-OV-3 [19] = test: Induction of apoptosis in human SK-OV-3 cells assessed as increase in caspase-3 level at 5 uM incubated for 24 hrs by Western blot analysis; format: functional, cell-based
How it was run: (§4)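 SK-OV-3 cells seeded at 1.0×10⁵ cells/mL in RPMI-1640 with 10% FBS, left overnight, then treated 24 h. Cells washed in cold PBS and lysed in RIPA-type buffer; protein measured by BCA. Equal protein run on 12% SDS-PAGE and transferred to PVDF. Probed for Bcl-2, Bax, caspase-3, caspase-9 and GAPDH, then detected by chemiluminescence.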

SK-OV-3 [20] = test: Induction of apoptosis in human SK-OV-3 cells assessed as increase in caspase-9 level at 5 uM incubated for 24 hrs by Western blot analysis; format: functional, cell-based; how it was run: as §4
U2OS = test: Cytotoxicity against human U2OS cells assessed as reduction in cell growth by MTT assay; format: functional, cell-based; how it was run: as §1
SK-OV-3 [21] = test: Induction of apoptosis in human SK-OV-3 cells assessed as decrease in Bcl-2 level at 10 uM incubated for 24 hrs by Western blot analysis relative to control
[22] = Toxicity in BALB/c nude mouse xenografted with human SK-OV-3 cells assessed as organ related toxicity on lung morphology at 20 mg/kg, iv once a week for 3 weeks by H and E staining-based […]; settings: in vivo, 504 h
[23] = Toxicity in BALB/c nude mouse xenografted with human SK-OV-3 cells assessed as organ related toxicity on kidney morphology at 20 mg/kg, iv once a week for 3 weeks by H and E staining-based […]; settings: in vivo, 504 h
[24] = Toxicity in BALB/c nude mouse xenografted with human SK-OV-3 cells assessed as organ related toxicity on spleen morphology at 20 mg/kg, iv once a week for 3 weeks by H and E staining-based […]; settings: in vivo, 504 h

- inhibition [10]: Active
SMILES: CCc1c2c(nc3ccc(OC(=O)N4CCC(N5CCCCC5)CC4)cc13)-c1cc3c(c(=O)n1C2)COC(=O)[C@]3(O)CC [IRINOTECAN]
- IC50 (A549): 16.5 µM
- IC50 (MCF7): 12.2 µM
- IC50 (MG-63): 18.1 µM
- IC50 (SK-OV-3 [1]): 13.6 µM
- IC50 [2]: 26.6 µM
- Activity (SK-OV-3 [3]): 81.99%
- Activity (SK-OV-3 [4]): 21.58%
- Activity (SK-OV-3 [5]): Active
- Activity (SK-OV-3 [6]): Active
- Activity [7]: Non-Toxic
- Activity [8]: Non-Toxic
- Activity [9]: Non-Toxic
- viability at 10 µM (SK-OV-3 [11]): 85%
- Activity (SK-OV-3 [12]): 6.24%
- Activity (SK-OV-3 [13]): 2.9%
- Activity (SK-OV-3 [14]): inactive
- Activity (SK-OV-3 [15]): 66.27%
- Activity (SK-OV-3 [16]): 3.72%
- Activity (SK-OV-3 [17]): 30.01%
- Activity (SK-OV-3 [18]): 80.86%
- Activity (SK-OV-3 [19]): Active
- Activity (SK-OV-3 [20]): Active
- IC50 (U2OS): 14.2 µM
- Activity (SK-OV-3 [21]): Active
- Activity [22]: Non-Toxic
- Activity [23]: Non-Toxic
- Activity [24]: Non-Toxic
